Bioassay records: PubChem, Broad Institute
An excerpt weighted towards active compounds, which were near 2.1% of everything screened.
MLL AF4-AF9 inh: MLL-AF4/AF9 protein interaction inhibition; AlphaScreen, biotin-AF4 peptide binding to FLAG-AF9; actives 0.47% (n = 350,000); inhibition, % at 10 µM; P42568; AID 651704;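 active = every replicate reaching a set inhibition limit, whatever the replicate mean, cut at about 25% in these data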;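 note: 0% = plate neutral control median and 100% = total signal loss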
ARNT-TACC3 inh: disruptors of human ARNT/TACC3 interaction. AlphaScreen His-ARNT PAS-B/GST-TACC3 binding, luminescence; TACC3 fragment carries E629A point mutation. AID 623870. actives 0.66% (n = 390,000). inhibition, % at 9.99 µM. Q9Y6A5;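 active = mean inhibition of replicates at least 50% and at least half of replicates each reaching 50%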;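 note: 0% = complete ARNT plus TACC3 wells and 100% = ARNT alone without TACC3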
PDI turbidity: PDI (human) enzyme inhibition; P07237; PDI insulin aggregation turbidity, A650, 90 min; inhibition, % at 10 µM; actives 0.052% (n = 350,000); AID 588391;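 active = mean inhibition across replicates of 30% or more, whatever share of single replicates reach that level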
Target sequence (P07237 whole entry, looked up): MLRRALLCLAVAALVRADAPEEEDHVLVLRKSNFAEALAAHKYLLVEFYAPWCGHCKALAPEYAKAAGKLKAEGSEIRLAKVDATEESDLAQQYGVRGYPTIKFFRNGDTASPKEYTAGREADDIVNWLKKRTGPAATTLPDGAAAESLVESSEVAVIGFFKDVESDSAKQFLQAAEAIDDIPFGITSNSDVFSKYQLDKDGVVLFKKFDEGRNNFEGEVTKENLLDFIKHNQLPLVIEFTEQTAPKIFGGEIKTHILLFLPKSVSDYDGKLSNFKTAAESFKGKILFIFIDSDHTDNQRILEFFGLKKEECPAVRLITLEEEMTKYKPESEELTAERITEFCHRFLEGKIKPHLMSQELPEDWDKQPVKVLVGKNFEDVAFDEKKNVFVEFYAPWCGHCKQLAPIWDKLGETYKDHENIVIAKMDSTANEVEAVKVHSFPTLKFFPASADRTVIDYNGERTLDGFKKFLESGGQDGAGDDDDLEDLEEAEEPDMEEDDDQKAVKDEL
ERp5 block: blocks human ERp5 reductase activity on insulin. Q15084. ERp5 insulin aggregation, absorbance 650 nm, 90 min. inhibition, % at 9.99 µM. actives 0.05% (n = 350,000);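 active = mean replicate inhibition above about 25%, with every replicate also reaching it, limit read from the data, passing the limit was not always enough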
FN deposition inh: fibronectin deposition inhibition; inhibition, % at 12.6 µM; actives 0.086% (n = 350,000); AH1F fibroblasts, Alexa488-fibronectin deposition fluorescence, overnight; AID 743247;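 active = mean inhibition across replicates of 30% or more, regardless of how many single replicates reach that level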;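 note: positive control wells lacked labelled fibronectin entirely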
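Material: AH1F fibroblasts assembling fluorescent fibronectin matrix; amount: 10000 AH1F cells/well; medium: DMEM, 2% serum; reagent: Alexa488-fibronectin, 24 nM final in well; dosing: single compound dose, delivered by pin transfer; incubation: 1 h adhesion, overnight exposure; detection: fluorescence after three HBSS washes, excitation 485 nm, emission 525 nm; measure: fibronectin deposition inhibition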
FGF22 binding: FGF22 (human) thermal shift binding; recombinant FGF22 thermal shift, SYPRO orange fluorescence; percent of sucrose octasulfate shift, DMSO zero; AID 651658; activity (Tm shift, normalised), % at 9.99 µM; actives 1.5% (n = 340,000);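 active = mean Tm shift, scaled 0 neutral to 100 positive control, at about 1.3% or above, every replicate too, limit read from the data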
* = called active by the depositor; nt = no result shown.

SMILES	MLL AF4-AF9 inh	ARNT-TACC3 inh	PDI turbidity	ERp5 block	FN deposition inh	FGF22 binding
C[C@@H]1CN([C@@H](C)CO)C(=O)c2cc(NS(=O)(=O)c3ccc(F)cc3)ccc2O[C@@H]1CN(C)C(=O)Nc1ccc(F)cc1	0.7	-5.8	nt	-4.9	nt	-0.4
CN1C(=O)c2cc(NC(=O)Nc3ccccc3F)ccc2OC[C@H]2O[C@@H](CC(=O)NCCc3ccncc3)CC[C@@H]21	-2.8	-2.4	nt	3.2	6.2	nt
C[C@H](CO)N1C[C@H](C)[C@@H](CN(C)C(=O)Nc2cccc3ccccc23)OCCCC[C@H](C)Oc2ccc(NC(=O)Nc3ccc4c(c3)OCO4)cc2C1=O	-0.5	-4.6	nt	3.4	nt	1.7*
CN1C[C@@H]2[C@H](c3ccccc31)[C@@H](CO)N2C(=O)C1CCCCC1	-5.6	-2.7	nt	-2.0	nt	-0.1
CC1CCN(C(=O)COC(=O)c2cc3ccccc3oc2=O)CC1	2.4	nt	2.4	6.5	10.2	43.5*
COc1ccc2c3c(n(C)c2c1)[C@H](CO)NCC31CN(CC2CCOCC2)C1	35.1*	nt	nt	-1.3	10.9	0.0
Cc1oc2c(c(=O)c1C)C(=O)CC(c1ccccc1)C2 (centres undefined)	nt	-32.1	7.9	nt	nt	nt
CCCCn1c(NCc2ccc(N(C)C)cc2)nc2ccccc21	28.9*	15.4	3.1	4.2	-6.3	-0.2
Nc1ccccc1SCc1ccccc1	-1.5	-1.6	1.7	-1.9	-11.9	43.2*
C[C@@H]1CN([C@H](C)CO)C(=O)c2cc(NC(=O)Nc3ccc4c(c3)OCO4)ccc2O[C@@H](C)CCCCO[C@H]1CN(C)Cc1ccncc1	10.6	11.0	nt	0.9	nt	-0.3
Cn1nnc2cc(NC(=O)Nc3ccccc3F)ccc21	-0.8	nt	3.7	4.3	-7.5	-0.1
COc1ccc(Cl)cc1C(=O)NNC(=O)CSc1nnc2ccccn12	-9.0	-2.3	-4.2	-0.4	-15.2	44.3*
C/C(CC(=O)Nc1ccc(Cl)cc1C(F)(F)F)=N\NC(=O)c1cccs1	11.1	-1.2	-2.8	1.8	-14.0	0.0
C/C(CC(=O)Nc1ccc(C)c(Cl)c1)=N\NC(=O)c1ccncc1	-0.2	7.4	-1.8	9.2	-2.0	43.5*
Cc1cccc(/C=N/NC(=O)c2ccc(NC(=O)c3ccccc3C)cc2)n1	0.4	10.6	3.0	2.0	-3.9	-0.2
C[C@@H]1CCCCO[C@H](CN(C)Cc2ccncc2)[C@H](C)CN([C@@H](C)CO)C(=O)c2cc(NS(=O)(=O)c3ccccc3)ccc2O1	-7.3	-30.4	nt	3.8	-3.9	0.6
CN(CCc1ccccc1)C(=O)c1ccc(NC(=O)Cc2ccc(NC(=O)C3CCN(C(=O)c4ccccc4)CC3)cc2)cc1	31.1*	1.2	1.9	2.0	9.8	40.2
CN(C)CCCNC(=O)C[C@H]1CC[C@@H]2[C@H](COc3ccc(NC(=O)c4cccc(F)c4)cc3C(=O)N2C)O1	-2.0	-2.2	nt	-1.7	9.9	-0.7
N#CC(=C1Nc2ccccc2N1)S(=O)(=O)c1ccccc1	-2.4	-0.7	-5.5	-0.1	3.0	43.2*
CCOC(=O)C1CCN(CC(C)(C)NS(=O)(=O)c2ccc(C)cc2)CC1	-4.9	nt	3.4	-2.1	2.8	-0.2
CCc1nnc(NC(=O)c2ccc(OC)cc2OC)s1	nt	-1.5	-7.7	nt	nt	nt
CN1CCN(C(=O)C[C@@H]2CC[C@@H]3[C@H](COc4ccc(NC(=O)C5CCCCC5)cc4C(=O)N3C)O2)CC1	-12.6	-20.5	nt	-1.5	-4.7	0.1
CCOC(=O)C1=C(COC(=O)c2ccco2)NC(=O)NC1CC (centres undefined)	29.3*	-5.4	-1.1	-18.0	7.4	0.0
CN(C)c1ccc2c(c1)[C@H]1C[C@H](CC(=O)NC3CCCC3)O[C@H](CO)[C@H]1O2	3.4	14.3	nt	-6.7	7.5	-0.7
Cc1nn(CC2CC2)c(=O)n1-c1ccc(Oc2ccccc2)cc1	-2.7	-4.9	2.1	4.7	-5.8	43.2*
C[C@@H]1CN([C@@H](C)CO)C(=O)c2cc(NS(=O)(=O)c3ccc(F)cc3)ccc2O[C@@H](C)CCCCO[C@@H]1CN(C)Cc1ccncc1	0.3	-5.2	nt	0.5	-10.0	-0.1
CCn1ccnc1CN(C)Cc1cn(-c2ccccc2)nc1-c1ccc(OC)cc1F	21.4	15.7	-3.2	-0.2	-11.6	44.5*
